Rev-erbA mod – Rev-erb alpha (human) modulation; Rev-erbα–FITC-DNA binding, fluorescence polarization, 90 min; AID 1259318; actives 0.79% (n = 370,000); P20393; activity, % at 10 µM;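 active = activity above about 14%, limit read from the data; passing the limit was not always enough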;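 note: 0% = DMSO wells with 35 nM protein and 100% = DMSO wells with 750 nM protein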
Target sequence (P20393 whole entry, looked up): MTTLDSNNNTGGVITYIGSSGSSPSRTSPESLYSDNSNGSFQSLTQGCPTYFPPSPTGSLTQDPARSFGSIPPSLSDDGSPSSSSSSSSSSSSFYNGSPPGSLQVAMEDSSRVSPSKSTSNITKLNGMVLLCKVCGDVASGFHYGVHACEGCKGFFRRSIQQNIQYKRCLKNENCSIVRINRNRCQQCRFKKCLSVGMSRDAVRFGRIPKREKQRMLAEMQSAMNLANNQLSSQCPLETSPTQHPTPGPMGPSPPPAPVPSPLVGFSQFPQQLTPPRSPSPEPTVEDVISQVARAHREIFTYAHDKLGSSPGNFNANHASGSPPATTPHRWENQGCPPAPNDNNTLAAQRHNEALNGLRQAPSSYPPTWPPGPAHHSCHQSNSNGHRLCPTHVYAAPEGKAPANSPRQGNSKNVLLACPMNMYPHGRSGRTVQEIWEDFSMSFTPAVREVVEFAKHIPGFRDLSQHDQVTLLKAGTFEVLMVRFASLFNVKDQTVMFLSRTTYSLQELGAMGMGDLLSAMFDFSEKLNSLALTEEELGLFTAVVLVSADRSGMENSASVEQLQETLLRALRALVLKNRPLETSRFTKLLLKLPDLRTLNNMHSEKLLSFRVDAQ
NR2E3 ag-1 – NR2E3 (human) agonism. GST-NR2E3/biotin-RetCOR TR-FRET, 1536-well. actives 0.12% (n = 320,000). Q9Y5X4. inhibition of corepressor binding, % at 4.78 µM;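 active = percent inhibition above the cutoff of mean plus 3 SD of all tested compounds, set per screening campaign, cut at about 20% in these data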;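 note: 0% = DMSO wells and 100% = biotin wells as full block of FRET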
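system = GST-tagged NR2E3 plus biotinylated RetCOR corepressor | input = 1.35 nM GST-NR2E3 | also added = 7 nM biotin-RetCOR | schedule = 5 h incubation at 4 °C | measured by = TR-FRET with europium anti-GST and streptavidin-D2, 340 nm excitation | read-out = percent loss of FRET ratio relative to control wells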
NR2E3 ag-2 – agonists of human NR2E3 nuclear receptor | Q9Y5X4 | actives 0.35% (n = 360,000) | CHO-S Gal4-NCOR/VP16-NR2E3 two-hybrid, luciferase | inhibition of corepressor binding, % at 3.98 µM;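 active = inhibition above the mean of all tested compounds plus 3 SD, cut at about 70% in these data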;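 note: 0% = DMSO with NR2E3 transfected cells and 100% = cells lacking NR2E3 construct; higher means lower luciferase signal from less NR2E3 corepressor binding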
PG9 Ab binder – binds the HIV-1 gp120 antibody PG9. AID 624416. actives 0.43% (n = 360,000). TR-FRET gp120-PG9 antibody binding. inhibition, % at 6.7 µM; in the data active = inhibition above about 8.5%
MC4R antagonist – antagonists of human melanocortin 4 receptor (MC4R) | P32245 | inhibition, % at 6.5 µM | actives 0.48% (n = 360,000) | MC4R-expressing cells, MTII-stimulated cAMP, LANCE TR-FRET;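 active = inhibition above its plate's cutoff, the mean of tested wells on that plate plus 3 SD, cut at about 29% in these data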;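 note: 0% = Melanotan II alone and 100% = Melanotan II plus saturating MCL0020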
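Assay system: U2OS-MC4R stable cell line; Also added: Melanotan II; Technique: Eu-cAMP/anti-cAMP TR-FRET, emission 671 nm; Times: 30-min compound, 1-h challenge, 1-h detection, room temperature.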
MC4R ag barr – agonists of human melanocortin 4 receptor (MC4R) beta-arrestin | P32245 | U2OS MC4R beta-arrestin complementation, luminescence; percent of melanotan II response, DMSO zero | activation, % at 8.9 µM | actives 0.98% (n = 360,000) | AID 540308;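 active = activation above a per-plate cutoff, the mean activation of sample wells on that plate plus 3 SD, cut at about 8% in these data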
NR2E3 ag conf – confirmation of human NR2E3 agonists | shares compounds with NR2E3 ag-2 | CHO-S mammalian two-hybrid NR2E3-NCOR, luciferase luminescence | inhibition, % at 3.98 µM | actives 51% (n = 2,300);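 active = average inhibition above a cutoff equal to the mean inhibition of all tested compounds plus one SD, cut at about 70% in these data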;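 note: 0% = DMSO in NR2E3 cells and 100% = DMSO in cells lacking NR2E3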
GAL4-VP16 luc – reduces GAL4-VP16 reporter signal in NR2E3 counterscreen | shares compounds with NR2E3 ag-2 | CHO-S GAL4-VP16 luciferase reporter, luminescence | inhibition, % at 3.98 µM | actives 29% (n = 2,300) | AID 624379;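 active = mean inhibition above a cutoff equal to the average over all tested compounds plus one standard deviation, cut at about 70% in these data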;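 note: luciferase from a UAS reporter driven by GAL4-VP16 transactivation; 0% = DMSO with VP16-transfected cells and 100% = DMSO with cells lacking VP16; higher means less reporter light so more repression of VP16 activity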
Active calls of the source: *; nt = no result shown. Shown are actives, neighbours in structure and some others; about 2.7% of the full set was active somewhere.

SMILES	Rev-erbA mod	NR2E3 ag-1	NR2E3 ag-2	PG9 Ab binder	MC4R antagonist	MC4R ag barr	NR2E3 ag conf	GAL4-VP16 luc
Cc1ccn2c(Nc3ccccc3C)c(-c3ccccn3)nc2c1	-1	1	97*	1	12	0	44	8
O=C(Nc1ccc(Cl)cc1)c1cc2c(cc1O)[nH]c1ccccc12	-1	-1	101*	0	8	0	99*	90*
CCC(C)NC(=O)CSc1nc2ccsc2c(=O)n1-c1ccc(OC)cc1 (centres undefined)	5	-1	-14	2	0	0	nt	nt
CC(C)Oc1ccc(CN2CCC2(C)C(=O)Nc2cccc3cccnc23)cc1 (centres undefined)	0	nt	5	0	4	-1	nt	nt
CC(=O)Oc1cccc(C(=O)Nc2c[nH]c(=O)[nH]c2=O)c1	1	3	20	-1	-4	0	nt	nt
Cc1nc(=O)c(-c2ccccc2)c(C)n1-c1ccc(O)cc1	-1	0	-12	0	-1	-2	nt	nt
O=C(NCCc1ccccc1)C1CCCN(S(=O)(=O)c2cccc3nsnc23)C1 (centres undefined)	-6	5	14	0	1	0	nt	nt
COc1ccc(S(=O)(=O)/N=C2\C=C(Nc3ccc(O)cc3)C(=O)c3ccccc32)cc1	-4	-1	114*	-21	-41	-1	99*	100*
Cc1ccc2nsnc2c1NC(=O)c1ccc(-c2cc(Cl)ccc2Cl)o1	1	3	-8	2	-4	3	nt	nt
COc1cccc2c1C(=O)c1c(O)c3c(c(O)c1C2=O)CC(O)(C(=O)CO)CC3OC1CC(N(C)C)C(O)C(C)O1 (centres undefined)	5	nt	101*	-15	-23	-2	99*	94*
Cn1nnnc1Sc1ncnc2scc(-c3ccccc3Cl)c12	9	1	66	-1	7	0	34	52
CCOC(=O)c1cnc(-n2nc(C)cc2C)nc1NCCc1ccccc1	-5	3	86*	-4	4	1	12	-7
CCSc1nnc([C@H](Cc2c[nH]c3ccccc23)NC(=O)OC(C)(C)C)o1	-4	1	2	-1	2	-1	nt	nt
COc1cc(C(=O)NCCOc2cc(C)ccc2C(C)C)cc(OC)c1OC	11	1	56	-1	15	3	38	31
CCC(CO)Oc1cc(NCc2ccccc2O)c2ncn(C(C)C)c2c1 (centres undefined)	1	nt	-3	-3	10	-2	nt	nt
Cc1cccc(C)c1OCc1cc(C(=O)N2CCC(c3ccncc3)CC2)no1	0	0	86*	2	2	-1	88*	53
Cn1ncc(Cl)c1C(=O)N1CCN(c2ccc(Cl)c(Cl)c2)CC1	1	1	103*	-1	3	-1	95*	86*
COc1ccc(NS(=O)(=O)c2ccc(-n3nnc4ccccc43)c([N+](=O)[O-])c2)cc1	-1	-1	54	4	0	-1	45	45
Cc1sc2ncnc(N3CCN(CCOc4ccc(Cl)cc4)CC3)c2c1C	2	1	99*	-2	-8	5	95*	86*
Cc1cc(C2=NNC(=NC3CC3)SC2)c(C)n1-c1ccccc1F	-7	1	94*	2	-1	-1	89*	91*
CN1CCSc2ccc(C(=O)NCc3cccc(F)c3)cc21	-4	6	-3	0	6	-1	nt	nt
COc1ccccc1CNc1nc(Nc2ccccc2OC)c2sccc2n1	nt	nt	57	nt	-3	-3	54	43
CN(CC(=O)Nc1cccc(F)c1)C(=O)CCN1C(=O)C2CC=CCC2C1=O (centres undefined)	4	-1	96*	0	0	1	4	-11
Cc1nc2ccc(NS(=O)(=O)c3ccc4c(c3)OCCO4)cc2s1	7	-4	94*	2	0	2	97*	91*
Cc1ccc(CC(=O)Nc2ccncc2)cc1	0	2	50	1	5	-1	66	50
SMILES	Rev-erbA mod	NR2E3 ag-1	NR2E3 ag-2	PG9 Ab binder	MC4R antagonist	MC4R ag barr	NR2E3 ag conf	GAL4-VP16 luc
Cc1ccc(NS(=O)(=O)c2ccc(-c3cnc(C4CC4)o3)cc2)cc1	6	-4	37	1	-11	0	nt	nt
CCN(CC)c1ccc(/C=C(\C#N)C(N)=O)cc1	9	nt	10	-7	-11	-3	nt	nt
c1csc(CCNc2ncnc3sc4c(c23)CCC4)c1	3	0	93*	-2	9	0	98*	87*
COc1ccc(CC(=O)N(C)Cc2cccc(F)c2)cc1S(=O)(=O)N1CCOCC1	-2	-1	-1	0	8	0	nt	nt
COc1cccc(/C=N/Nc2nc(Nc3ccccc3)nc(-n3nc(C)cc3C)n2)c1O	6	3	95*	-1	10	-10	3	-22
CC(Nc1ncnc2ccccc12)c1ccccc1 (centres undefined)	6	6	75*	-1	-1	-2	96*	91*
CN(C)C(=S)N=c1ssc(=S)n1Cc1cccnc1	0	nt	86*	0	4	0	-24	-24
COc1ccc(C=CC(=O)c2ccc([N+](=O)[O-])cc2)cc1	-11	nt	-21	1	-4	2	nt	nt
Cc1cccc(N2CCN(C(=O)C3CCC(CNS(=O)(=O)c4cccs4)CC3)CC2)c1C (centres undefined)	4	6	49	0	25	3	36	51
CC1C(=O)N(Cc2cn(CC3CCCCC3)nn2)CCS(=O)(=O)N1Cc1ccc(-c2ccc(Cl)cc2)cc1 (centres undefined)	nt	nt	59	nt	0	0	32	34
Cc1nn(C)c(C)c1CN(C)S(=O)(=O)c1ccc2ccccc2c1	-2	1	85*	2	0	1	96*	86*
Cc1sc2ncnc(N3CCC(C(=O)NNC(=O)COc4ccc(Cl)cc4)CC3)c2c1C	-3	nt	-15	-2	8	-4	nt	nt
Nc1nc(-c2ccccn2)nc(N)c1Cc1c(F)cccc1Cl	1	-2	86*	-2	2	0	98*	23
Cc1nc2ccc(NS(=O)(=O)c3cccc([N+](=O)[O-])c3)cc2s1	0	nt	63	1	10	0	85*	72*
O=C(NC(=S)Nc1cccc([N+](=O)[O-])c1)c1ccco1	-4	1	-30	-1	-3	1	nt	nt
O=C(C1CCC1)N1CCc2cc(S(=O)(=O)NCCN3CCN(c4ccccc4F)CC3)ccc21	-4	6	61	-4	0	-1	70	55
Nc1nc2cc3c(cc2cc1C(=O)NCc1ccc(F)cc1)OCO3	nt	nt	88*	nt	nt	nt	94*	72*
O=C(Cn1c(=O)oc2cc(S(=O)(=O)N3CCc4ccccc43)ccc21)N1CCCCC1	-9	-3	6	-1	4	2	nt	nt
